Common to all, as to type: functional
The test system of assay [1] is Zea mays. Description: Herbicidal activity against Zea mays (maize) assessed as inhibition of height growth at 200 ug/ml relative to control. The note with it: read-out: GI. Summed up:
(§1)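 Seedlings were grown in an illumination incubator from ten Zea mays seeds or five Triticum aestivum seeds per plate, on filter paper wetted with 2 mL of test solution at 200 mg/L. Distilled water served as blank and metazachlor as positive control. Inhibitory ratio (0–100%) was scored against distilled water.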

Assay [2] has as its system Triticum aestivum. The assay is described as follows: Herbicidal activity against Triticum aestivum (wheat) assessed as inhibition of root growth at 200 ug/ml relative to control. Particulars: read-out: GI. Summed up:
as §1

The subject of the next assay is Arabidopsis thaliana. Description: Herbicidal activity against Arabidopsis thaliana assessed as inhibition of seed germination at 200 ug/ml relative to control. The gist of the method: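 Five sterilized Arabidopsis thaliana […] per well in 24-well sterile plates, each with 100 μL of test solution at 200 mg/L, grown in an illumination incubator. Distilled water served as blank and metazachlor as positive control. Inhibitory ratio (0–100%) was scored against distilled water.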

Assay [3] has as its system Zea mays. Description: Herbicidal activity against Zea mays (maize) assessed as inhibition of root growth at 200 ug/ml relative to control. The note with it: read-out: GI. Summed up:
as §1

The test system of assay [4] is Triticum aestivum. Description: Herbicidal activity against Triticum aestivum (wheat) assessed as inhibition of height growth at 200 ug/ml relative to control. The note with it: read-out: GI. Summed up: as §1

Consider `Cc1ccccc1C(=O)Oc1ccc(CC2NC(=S)NC2=O)cc1` (stereo not given), for which the inhibition of growth at 200 µg/mL in the assay on Zea mays [1] is 53.2%; in the assay with Triticum aestivum [2], 20.7%; in the assay with Zea mays [3], 33.5%; in the assay with Triticum aestivum [4], 5.8%. In the assay with Arabidopsis thaliana, the inhibition (usually the share of the control response that was lost under treatment) at 200 µg/mL came to 60%.

Regarding `COc1ccc(C(=O)Oc2ccc(CC3NC(=S)NC3=O)cc2)cc1OC` (stereo not given), the inhibition of growth at 200 µg/mL came out at 57.9% with Zea mays [1], 43.1% in the assay on Triticum aestivum [2], 64.2% with Zea mays [3] and 26.1% in the assay with Triticum aestivum [4]. Besides, in the assay on Arabidopsis thaliana, the inhibition at 200 µg/mL stood at 50%.

For `O=C(Cc1ccccc1)Oc1ccc(CC2NC(=S)NC2=O)cc1` (stereo not given), the inhibition of growth at 200 µg/mL in the assay on Zea mays [1] turned out to be 53.9%; with Triticum aestivum [2], 42.1%; with Zea mays [3] it was 58.1%; in the assay with Triticum aestivum [4], 34.9%. In the assay on Arabidopsis thaliana, the inhibition at 200 µg/mL amounted to 20%.

`O=C(COc1ccc(Cl)cc1Cl)Oc1ccc(CC2NC(=S)NC2=O)cc1` (stereo not given): the inhibition of growth at 200 µg/mL came to 65.5% with Zea mays [1], 99.6% in the assay with Triticum aestivum [2], 74.9% with Zea mays [3] and 97.8% in the assay with Triticum aestivum [4]. Also, the inhibition at 200 µg/mL in the assay on Arabidopsis thaliana was 50%.

For the compound `COc1ccccc1C(=O)Oc1ccc(CC2NC(=S)NC2=O)cc1` (stereo not given), the inhibition of growth at 200 µg/mL in the assay with Zea mays [1] was -26.2%; with Triticum aestivum [2], 79.1%; in the assay with Zea mays [3] it was -29%; in the assay on Triticum aestivum [4] it was 81.3%. In the assay with Arabidopsis thaliana, the inhibition at 200 µg/mL amounted to 50%.

With `O=C(COc1ccc(Cl)cc1)Oc1ccc(CC2NC(=S)NC2=O)cc1` (stereo not given), the inhibition of growth at 200 µg/mL in the assay on Zea mays [1] is 16.4%; in the assay with Triticum aestivum [2], 99.6%; with Zea mays [3] it was 59.4%; in the assay with Triticum aestivum [4], 95.2%. In the assay on Arabidopsis thaliana, the inhibition at 200 µg/mL is 40%.

In the case of `COc1cc(C(=O)Oc2ccc(CC3NC(=S)NC3=O)cc2)cc(OC)c1OC` (stereo not given), the inhibition of growth at 200 µg/mL was determined as 22.1% in the assay on Zea mays [1], 59.7% in the assay on Triticum aestivum [2], 19.9% with Zea mays [3] and 42.3% in the assay on Triticum aestivum [4]. Moreover, the inhibition at 200 µg/mL with Arabidopsis thaliana worked out at 10%.

In the case of `O=C(Oc1ccc(CC2NC(=S)NC2=O)cc1)c1ccc(-c2ccccc2)cc1` (stereo not given), the inhibition of growth at 200 µg/mL with Zea mays [1] was found to be 42.4%; with Triticum aestivum [2], 3.2%; in the assay with Zea mays [3], 48.7%; with Triticum aestivum [4] it was 20.9%. The inhibition at 200 µg/mL in the assay on Arabidopsis thaliana worked out at 5%.

Consider `CC(C)(C)c1ccc(C(=O)Oc2ccc(CC3NC(=S)NC3=O)cc2)cc1` (stereo not given), for which the inhibition of growth at 200 µg/mL in the assay with Zea mays [1] worked out at 30.9%; with Triticum aestivum [2], 25.9%; in the assay with Zea mays [3], 22.5%; in the assay on Triticum aestivum [4] it was 55.5%. Further, the inhibition at 200 µg/mL with Arabidopsis thaliana is 10%.

`O=C(Oc1ccc(CC2NC(=S)NC2=O)cc1)c1cc([N+](=O)[O-])cc([N+](=O)[O-])c1` (stereo not given): the inhibition of growth at 200 µg/mL amounted to 27.8% in the assay with Zea mays [1], 18.8% in the assay with Triticum aestivum [2], 71% with Zea mays [3] and 86.2% in the assay with Triticum aestivum [4]. In the assay on Arabidopsis thaliana, the inhibition at 200 µg/mL came to 5%.

For `O=C(Oc1ccc(CC2NC(=S)NC2=O)cc1)c1cccs1` (stereo not given), the inhibition of growth at 200 µg/mL is 11.6% in the assay on Zea mays [1], 15.5% in the assay on Triticum aestivum [2], -24.7% in the assay on Zea mays [3] and -1.2% in the assay on Triticum aestivum [4]. In addition, the inhibition at 200 µg/mL with Arabidopsis thaliana came out at 20%.

As for `O=C(/C=C/c1ccccc1)Oc1ccc(CC2NC(=S)NC2=O)cc1` (stereo not given), the inhibition of growth at 200 µg/mL turned out to be 52.7% in the assay on Zea mays [1], 2.5% with Triticum aestivum [2], 77.9% in the assay with Zea mays [3] and 33.8% with Triticum aestivum [4]. Further, in the assay on Arabidopsis thaliana, the inhibition at 200 µg/mL was 10%.

For the compound `O=C(Cc1cc(C(F)(F)F)cc(C(F)(F)F)c1)Oc1ccc(CC2NC(=S)NC2=O)cc1` (stereo not given), the inhibition of growth at 200 µg/mL was determined as 45.5% in the assay on Zea mays [1], 32.7% with Triticum aestivum [2], 71.5% in the assay on Zea mays [3] and 65.5% with Triticum aestivum [4]. Moreover, the inhibition at 200 µg/mL in the assay with Arabidopsis thaliana worked out at 5%.

For `O=C(Cc1ccc(F)cc1)Oc1ccc(CC2NC(=S)NC2=O)cc1` (stereo not given), the inhibition of growth at 200 µg/mL in the assay on Zea mays [1] came out at 70.1%; with Triticum aestivum [2], 86.6%; in the assay with Zea mays [3], 77.3%; with Triticum aestivum [4], 50.2%. Further, the inhibition at 200 µg/mL in the assay with Arabidopsis thaliana amounted to 20%.

Turning to `O=C(Oc1ccc(CC2NC(=S)NC2=O)cc1)c1ccco1` (stereo not given), the inhibition of growth at 200 µg/mL with Zea mays [1] stood at 72.8%; with Triticum aestivum [2] it was 30.3%; in the assay with Zea mays [3], 60.7%; in the assay on Triticum aestivum [4], 27.5%. In addition, the inhibition at 200 µg/mL in the assay on Arabidopsis thaliana was found to be 40%.

With `O=C(Oc1ccc(CC2NC(=S)NC2=O)cc1)c1ccccc1` (stereo not given), the inhibition of growth at 200 µg/mL is 26.6% with Zea mays [1], 16.2% with Triticum aestivum [2], 44.5% in the assay on Zea mays [3] and -11.1% with Triticum aestivum [4]. Moreover, the inhibition at 200 µg/mL with Arabidopsis thaliana was 10%.

`O=C(Oc1ccc(CC2NC(=S)NC2=O)cc1)c1cccc([N+](=O)[O-])c1` (stereo not given): the inhibition of growth at 200 µg/mL was 3.9% in the assay on Zea mays [1], 16.3% in the assay with Triticum aestivum [2], -16.3% in the assay with Zea mays [3] and 20.6% in the assay on Triticum aestivum [4]. Moreover, the inhibition at 200 µg/mL in the assay with Arabidopsis thaliana was 20%.

Turning to `O=C(Oc1ccc(CC2NC(=S)NC2=O)cc1)c1ccccc1F` (stereo not given), the inhibition of growth at 200 µg/mL is -19.4% in the assay on Zea mays [1], 57.9% in the assay with Triticum aestivum [2], -30.2% with Zea mays [3] and 48.4% in the assay with Triticum aestivum [4]. Moreover, in the assay on Arabidopsis thaliana, the inhibition at 200 µg/mL amounted to 30%.

With `COc1ccc(C(=O)Oc2ccc(CC3NC(=S)NC3=O)cc2)c(OC)c1` (stereo not given), the inhibition of growth at 200 µg/mL is 19.6% in the assay on Zea mays [1], 10.7% in the assay with Triticum aestivum [2], -11.6% in the assay with Zea mays [3] and -2.9% in the assay on Triticum aestivum [4]. Further, the inhibition at 200 µg/mL in the assay on Arabidopsis thaliana came to 20%.

Take `COc1cccc(C(=O)Oc2ccc(CC3NC(=S)NC3=O)cc2)c1OC` (stereo not given): the inhibition of growth at 200 µg/mL in the assay with Zea mays [1] was 6.7%; in the assay with Triticum aestivum [2], 20.9%; with Zea mays [3] it was 11.2%; with Triticum aestivum [4], -10.9%. In addition, the inhibition at 200 µg/mL in the assay on Arabidopsis thaliana is 20%.

Consider `O=C(Oc1ccc(CC2NC(=S)NC2=O)cc1)c1ccccc1Cl` (stereo not given), for which the inhibition of growth at 200 µg/mL with Zea mays [1] turned out to be 53.4%; in the assay with Triticum aestivum [2], 53.4%; with Zea mays [3], 5.9%; in the assay with Triticum aestivum [4], 24.7%. For the same compound, in the assay on Arabidopsis thaliana, the inhibition at 200 µg/mL was 30%.

Take `O=C(Oc1ccc(CC2NC(=S)NC2=O)cc1)c1ccccc1[N+](=O)[O-]` (stereo not given): the inhibition of growth at 200 µg/mL was 63.6% with Zea mays [1], 10.6% in the assay on Triticum aestivum [2], 7.6% in the assay on Zea mays [3] and 3.7% with Triticum aestivum [4]. The inhibition at 200 µg/mL in the assay with Arabidopsis thaliana stood at 40%.

In the case of `O=C(Oc1ccc(CC2NC(=S)NC2=O)cc1)c1cccc(Cl)c1` (stereo not given), the inhibition of growth at 200 µg/mL in the assay with Zea mays [1] was 41.7%; in the assay on Triticum aestivum [2], 47.5%; in the assay on Zea mays [3] it was 22.1%; with Triticum aestivum [4], 8.8%. Besides, the inhibition at 200 µg/mL with Arabidopsis thaliana turned out to be 70%.

As for `O=C(Oc1ccc(CC2NC(=S)NC2=O)cc1)c1ccc(Br)cc1` (stereo not given), the inhibition of growth at 200 µg/mL was 14.7% in the assay on Zea mays [1], -48% with Triticum aestivum [2], 22% with Zea mays [3] and 5.2% with Triticum aestivum [4]. Also, the inhibition at 200 µg/mL with Arabidopsis thaliana was found to be 60%.

For the compound `O=C(Oc1ccc(CC2NC(=S)NC2=O)cc1)c1ccc(Cl)cc1` (stereo not given), the inhibition of growth at 200 µg/mL in the assay on Zea mays [1] was 23.5%; with Triticum aestivum [2], -13.6%; in the assay on Zea mays [3] it was 8.6%; with Triticum aestivum [4], -12.9%. For the same compound, the inhibition at 200 µg/mL with Arabidopsis thaliana turned out to be 40%.

In the case of `O=C(Oc1ccc(CC2NC(=S)NC2=O)cc1)c1ccc(Cl)c(Cl)c1` (stereo not given), the inhibition of growth at 200 µg/mL in the assay with Zea mays [1] was 36.7%; in the assay on Triticum aestivum [2], 7%; in the assay with Zea mays [3], 24.1%; in the assay with Triticum aestivum [4], -15.8%. Besides, the inhibition at 200 µg/mL in the assay with Arabidopsis thaliana amounted to 40%.

For the compound `O=C(Oc1ccc(CC2NC(=S)NC2=O)cc1)c1ccc(Cl)c([N+](=O)[O-])c1` (stereo not given), the inhibition of growth at 200 µg/mL in the assay on Zea mays [1] was 54.4%; with Triticum aestivum [2], 2.6%; in the assay on Zea mays [3], 44.2%; in the assay with Triticum aestivum [4], -3.7%. Further, the inhibition at 200 µg/mL with Arabidopsis thaliana is 50%.

Turning to `Cc1cccc(C(=O)Oc2ccc(CC3NC(=S)NC3=O)cc2)c1` (stereo not given), the inhibition of growth at 200 µg/mL with Zea mays [1] is 62.8%; in the assay with Triticum aestivum [2] it was 12.7%; in the assay on Zea mays [3] it was 61.3%; in the assay on Triticum aestivum [4], -14.8%. The inhibition at 200 µg/mL in the assay with Arabidopsis thaliana is 50%.

As for `COc1ccc(C(=O)Oc2ccc(CC3NC(=S)NC3=O)cc2)cc1` (stereo not given), the inhibition of growth at 200 µg/mL in the assay with Zea mays [1] came out at 33.5%; in the assay with Triticum aestivum [2], 32.2%; in the assay with Zea mays [3], 17.8%; in the assay with Triticum aestivum [4], 25.1%. Besides, in the assay with Arabidopsis thaliana, the inhibition at 200 µg/mL was determined as 30%.

In the case of `Cc1ccc(C(=O)Oc2ccc(CC3NC(=S)NC3=O)cc2)cc1` (stereo not given), the inhibition of growth at 200 µg/mL with Zea mays [1] stood at 27.9%; with Triticum aestivum [2], 16.8%; with Zea mays [3], 38.7%; in the assay with Triticum aestivum [4] it was 1.27%. The inhibition at 200 µg/mL with Arabidopsis thaliana came to 60%.

The record behind these values is ChEMBL document CHEMBL3046718, “Synthesis and herbicidal activity of 5-(4-hydroxybenzyl)-2-thioxoimidazolidin-4-one esters” (2011).
